An excerpt weighted towards active compounds, which were near 3.7% of everything screened.
KCNQ1 act: potentiates or activates the human KCNQ1 potassium channel | B-score at 10 µM | hit rate 0.35% among 310,000 | CHO-K1 KCNQ1, thallium flux FluxOR fluorescence; stronger effect = higher value | P51787;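 active = fluorescence ratio B-score, a plate-corrected score, at least three library SD, with initial intensity B-score within 5 SD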
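System: Stable KCNQ1 CHO-K1 line | Incubation: 90 min dye loading and 20 min compound exposure, both at room temperature | Measure: Ratio B score | Medium: Assay buffer for compound exposure, DMSO matched across wells | Compound dosing: Single-concentration screen | Probe or stimulus: K+/Tl+ depolarizing stimulus | Measured by: Kinetic FluxOR fluorescence, 10 s baseline plus 110 s post-stimulus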
KCNK3 block: human KCNK3 channel inhibition, primary screen; CHO-KCNK3 thallium flux, FluxOR fluorescence; stronger effect = lower value; B-score at 10 µM; hit rate 0.84% among 340,000;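 active = B-score under library mean minus 4 SD, starting fluorescence ratio at most library mean plus 5 SD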;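 also: more negative B-score means stronger inhibition of thallium flux through KCNK3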
hERG rescue: shields human hERG channel from block by proarrhythmic agents; Q12809; CHO-hERG, FluxOR thallium flux, dofetilide IC70 present; activation (rescue from dofetilide block), less the hit threshold, % at 10 µM; hit rate 0.51% among 310,000;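 active = activation above the mean of controls blocked by dofetilide plus 5 SD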;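 also: thallium influx through hERG after potassium depolarization seen as dye fluorescence rise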
KCNQ1 inh: blocks the human KCNQ1 potassium channel; B-score at 10 µM; AID 2642; CHO-K1 KCNQ1, FluxOR thallium flux fluorescence; stronger effect = higher value; P51787; hit rate 1.3% among 310,000;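 active = compounds whose thallium flux B-score, printed positive for inhibition, exceeds three library SD while starting fluorescence stays within three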;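 also: channel opened by potassium depolarization with thallium stimulus after 20 min compound exposure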
KCNK9 inh: blocks the human KCNK9 two-pore domain potassium channel | Q9NPC2 | HEK293 KCNK9, FluxOR thallium flux fluorescence; stronger effect = lower value | B-score at 10 µM | hit rate 1.2% among 310,000 | AID 488922;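 active = ratio B-score over 3 SD below the library mean, with starting fluorescence within 5 SD of its mean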;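 also: negative B-score means less thallium flux so channel inhibition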
Kir21 block: Kir2.1 (mouse) channel inhibition | P35561 | HEK293-Kir2.1, FluxOR thallium flux fluorescence; stronger effect = lower value | B-score at 10 µM | hit rate 0.85% among 310,000 | AID 1672;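 active = fluorescence ratio B-score at or below minus 3 SD of library scores, with starting-brightness B-score within 2 SD, cut at about -4.2 in these data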;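 also: channel flux triggered by added potassium and thallium sulfate stimulus; B-score of peak minus minimum fluorescence over baseline after thallium stimulus; more negative B-score means stronger Kir2.1 block with less thallium influx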
* hit, by the source's call; i = inactive; . = not tested or not shown.

SMILES	KCNQ1 act	KCNK3 block	hERG rescue	KCNQ1 inh	KCNK9 inh	Kir21 block
O=C(/C(=C/O)N=Nc1ccccc1)c1ccc(Cl)cc1	i	i	-6.8	i	i	0.66
CCOC(=O)C1(Cc2ccccc2Cl)CCN(C(=O)c2cnccn2)CC1	i	i	-8.2	i	i	0.33
COc1ccccc1C(=O)ON=C1c2ccccc2-c2ccccc21	i	i	-19.1	i	-8.09*	1.79
S=C(Nc1ccc(Cl)cc1)NC1CC2CCC(C1)N2Cc1ccccc1 (centres undefined)	i	i	-10.2	i	i	-4.65*
CC1Cc2ccccc2N1C(=O)CN1C(=O)NC(C)(CCc2ccccc2)C1=O (centres undefined)	i	i	-7.3	i	i	0.95
O=C(N=C1c2ccccc2CN1c1ccc(F)c(Cl)c1)c1cccnc1Cl	i	.	-7.2	i	-10.6*	-0.21
Fc1cccc2sc(Nc3nc4c(F)cccc4s3)nc12	i	i	13.1*	i	i	0.68
COc1ccc(/C=C2\SC(=O)NC2=S)cc1OC	12*	i	5.7*	i	i	-1.07
Cc1cccc2c1-c1sc(C(=O)Nc3cccnc3)cc1CO2	i	i	-11.2	i	-7.21*	0.6
Cc1nnc(C)n1/N=C/c1cc(Br)ccc1O	i	i	-6.0	i	i	1.28
CC1CCC(NC(=O)COC(=O)CNC(=O)c2ccc3ccccc3c2)CC1 (centres undefined)	.	i	.	.	.	.
COc1ccc(-n2cc(-c3ccccc3)c3c(NN4CCOCC4)ncnc32)cc1	i	i	-25.3	9*	i	-0.16
CCOc1ccccc1C(=O)N(Cc1ccccc1)Cc1cc2cc3c(cc2[nH]c1=O)OCCO3	i	i	2.2	i	i	-1.56
CCNC(=S)N=Nc1c(O)n(Cc2ccc(Cl)cc2)c2ccccc12	18*	i	0.8	i	i	0.27
COc1cc(C(C(=O)NC2CCCC2)N(C(=O)c2snc(C(N)=O)c2N)c2ccccc2)cc(OC)c1OC (centres undefined)	i	i	-3.5	i	i	0.02
CCN(C(=O)c1ccc(C(C)(C)C)cc1)c1nnc(Cn2nnc3ccccc32)s1	i	i	-20.5	7*	i	-0.65
CN(C(=O)CSC(=O)c1ccccc1)c1ccccc1	i	i	-13.6	i	i	-0.07
Cc1ccccc1Cn1c(O)c(N=NC(=S)Nc2ccccc2F)c2ccccc21	i	i	35.6*	i	i	-1.48
CCN(CC(=O)Nc1c(F)cccc1F)C(=O)/C=C/c1ccc2c(c1)OCO2	i	i	-8.2	i	i	0.58
O=C(CS(=O)(=O)c1ccccc1)Nc1nccs1	i	i	-10.6	i	i	0.67
OC(COc1ccc(Cl)cc1Cl)CN1CCc2ccccc2C1 (centres undefined)	i	i	-10.1	i	i	-15.1*
O=C(CN1CCN(c2ccc(Cl)cc2)CC1)Nc1cccc(F)c1	i	i	-8.1	i	i	-0.39
COc1cc2c(cc1OC)CN(c1ccc(F)cc1[N+](=O)[O-])CC2	i	i	-6.0	i	i	0.07
O=C1CNC(=S)N1C1CCCCCC1	i	i	-7.9	i	i	-5.61*
Cc1ccc(-c2nn(-c3ccccc3)cc2C2SCC(=O)N2Cc2ccccc2)o1 (centres undefined)	i	i	-19.6	7*	i	-0.66
Fc1ccc(-n2c(Cc3cccs3)n[nH]c2=S)cc1Cl	i	i	-8.4	i	i	-4.21*
CCC(C)NC(=O)CN1C(=O)NC2(CCc3ccccc3C2)C1=O (centres undefined)	i	i	-1.5	i	i	-0.89
CCN1C(=O)/C(=C/c2cn(-c3ccccc3)nc2-c2cccnc2)SC1=S	.	-10.3*	.	.	.	.
CCOc1ccc(/C=N/NC(=O)NC23CC4CC(CC(C4)C2)C3)cc1O	i	i	-20.6	9*	i	-0.06
COc1cc(NC(=O)C2CC2)c(OC)cc1NC(=O)CCC(=O)NC1CCN(Cc2ccccc2)CC1	i	i	-8.0	i	i	-0.46

Source: PubChem (Johns Hopkins Ion Channel Center)
